Assays:
EMT6 = test: Cytotoxicity against mouse EMT6 cells after 72 hrs by crystal violet staining; format: functional; details: EMT6, 72 h, read-out: LD50 (the source's name)
[1] = Inhibition of human recombinant Trx1/TrxR assessed as reduction in number of free thiols from reduced insulin after 30 mins by insulin reduction assay
Procedure, shortened: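 At least seven compound concentrations. Incubated 30 min at 37 °C, stopped with 8 mM DTNB in 8 M guanidine HCl, A412. IC50 from four-parameter logistic fit. Triplicates, mean ± SD, n ≥ 3.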

[2] = Cytotoxicity against mouse PancO2 cells after 72 hrs by crystal violet staining; format: functional; details: read-out: LD50 (the source's name)
[3] = Solubility of the compound in biological media; format: ADME
[4] = Chemical stability of the compound; format: physicochemical

SMILES | CC50 (EMT6) [µM] | IC50 [1] [µM] | CC50 [2] [µM] | solubility [3] | Stability [4]
C=C(CBr)C(=O)N(Cc1ccccc1)[C@@H](CC(C)C)C(=O)NCC(=O)OCc1ccccc1 | > 50 | 10 | > 50 | – | –
CC(C)C[C@@H](C(=O)NCC(=O)OCc1ccccc1)N(Cc1ccccc1)C(=O)C(CBr)CBr | – | > 50 | – | – | –
C=C(COC(=O)c1c(Cl)cccc1Cl)C(=O)N[C@@H](CC(C)C)C(=O)NCC(=O)OCC | 5.5 | 3 | 3 | Insoluble | –
C=C(CBr)C(=O)N(Cc1ccc(OC)cc1OC)[C@@H](CC(C)C)C(=O)NCC(=O)OCC | > 50 | 8.9 | > 50 | – | –
C=C(COC(=O)c1c(C(F)(F)F)cccc1C(F)(F)F)C(=O)OC | > 25 | 0.4 | > 25 | – | Unstable
C=C(CI)C(=O)N(Cc1ccccc1)[C@@H](CC(C)C)C(=O)NCC(=O)OCc1ccccc1 | > 50 | 3.9 | > 50 | – | –
CC(C)C[C@@H](C(=O)NCC(=O)OCc1ccccc1)N(Cc1ccccc1)C(=O)C(CI)CI | – | > 50 | – | – | –
Cc1ccc(S(=O)(=O)OCC(COS(=O)(=O)c2ccc(C)cc2)C(=O)N(Cc2ccccc2)[C@@H](CC(C)C)C(=O)NCC(=O)OCc2ccccc2)cc1 | – | > 50 | – | – | –
